Laboratory results taken from ChEMBL document CHEMBL1126280, “Development of a novel series of styrylquinoline compounds as high-affinity leukotriene D4 receptor antagonists: synthetic and structure-activity studies leading to the discovery of (+-)-3-[[[3-[2-(7-chloro-2-quinolinyl)-(E)-ethenyl]phenyl][[3- (dimethylamino)-3-oxopropyl]thio]methyl]thio]propionic …” (J Med Chem, 1992).

Assays:
Cavia porcellus = experiment: Compound was evaluated in vivo for its effective dose against bronchoconstriction induced by LTD4 (0.2 ug/kg, iv) in anesthetized guinea pigs followed by id administration; type: functional
In short: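 Anesthetized guinea pigs were dosed once intraduodenally and challenged with LTD4 (0.2 μg/kg iv) 10, 30 and 50 min later. The effective dose is the minimum id dose giving over 50% inhibition of bronchoconstriction within 50 min. The number of experiments is reported with each value.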

Rattus norvegicus [1] = experiment: Compound was evaluated in vivo for inhibition of dyspnea induced by a 5 min aerosol of ovalbumin in 6 hyperreactive rats at dose of 0.5 mg/Kg; type: functional
In short: (§1)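 Oral single-dose test in hyperreactive rats, six animals, with dyspnea provoked by a 5 min ovalbumin aerosol. The value is the percent inhibition of dyspnea at the one stated dose.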

Rattus norvegicus [2] = experiment: Compound was evaluated in vivo for inhibition of dyspnea induced by a 5 min aerosol of ovalbumin in 6 hyperreactive rats for each of three doses; type: functional
In short: (§2)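 Oral dosing in hyperreactive rats. Dyspnea was provoked by a 5 min ovalbumin aerosol. Six rats were used at each of three doses. The ED50 was derived from the percent inhibition of dyspnea across those doses.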

[3] = target: T1, Cysteinyl leukotriene receptor 1 (Cavia porcellus) (UniProt Q2NNR5); experiment: In vitro inhibition of [3H]LTD4 binding to guinea pig lung membranes at 1 uM; type: functional, tissue-based; settings: Membrane
T1 sequence (whole entry): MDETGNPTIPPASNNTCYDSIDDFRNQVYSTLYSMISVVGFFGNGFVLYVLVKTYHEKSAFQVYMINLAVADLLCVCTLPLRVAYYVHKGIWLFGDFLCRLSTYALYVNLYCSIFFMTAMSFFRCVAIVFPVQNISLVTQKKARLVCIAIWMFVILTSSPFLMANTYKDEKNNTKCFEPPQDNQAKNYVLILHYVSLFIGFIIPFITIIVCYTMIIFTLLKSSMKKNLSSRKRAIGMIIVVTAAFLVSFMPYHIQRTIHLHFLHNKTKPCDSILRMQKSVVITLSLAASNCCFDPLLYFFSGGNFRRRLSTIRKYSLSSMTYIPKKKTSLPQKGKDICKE

[4] = target: T2, Cysteinyl leukotriene receptor 1 (Cavia porcellus, UniProt Q2NNR5); experiment: (§3) In vitro inhibition of [3H]LTD4 binding to guinea pig lung membranes; type: tissue-based, Membrane
T2 sequence (Q2NNR5 whole entry): T1 sequence (whole entry)

[5] = target: T2, Cysteinyl leukotriene receptor 1; experiment: as §3; type: functional, tissue-based, Membrane
Rattus norvegicus [6] = experiment: Compound was evaluated in vivo for inhibition of dyspnea induced by a 5 min aerosol of ovalbumin in six hyperactive rats for each of three doses; type: functional; in short: as §2
Rattus norvegicus [7] = experiment: Compound was evaluated in vivo for inhibition of dyspnea induced by a 5 min aerosol of ovalbumin in 6 hyperreactive rats at dose of 1.5 mg/Kg; type: functional; in short: as §1

Work on `O=C([O-])CCCOc1cccc(/C=C/c2ccc3ccc(Cl)cc3n2)c1.[Na+]` yielded an Effective dose (Cavia porcellus) of 2.5 mg/kg and an inhibition in vivo at 0.5 mg/kg (Rattus norvegicus [1]) of 41%.

`O=C(O)CCSC(SCCC(=O)O)c1cccc(/C=C/c2ccc3ccc(Cl)cc3n2)c1` was tested, and the Effective dose (Cavia porcellus) was 0.5 mg/kg and the ED50 (Rattus norvegicus [2]) was 0.1 mg/kg.

`O=C(O)CCCOc1cccc(/C=C/c2ccc3ccccc3c2)c1` gave an inhibition [3] of 11%.

In the case of `O=C(O)CCSC(SCCC(=O)O)c1cccc(OCc2ccc3ccc(Cl)cc3n2)c1`, the IC50 [4] is reported as 13.6 nM.

`CC(Oc1cccc(Sc2ccc3ccc(Cl)cc3n2)c1)C(=O)O` (stereo unspecified) gave an inhibition [3] of 24%.

For `O=C(O)CCSC(SCCC(=O)O)c1cccc(CCc2ccc3ccc(Cl)cc3n2)c1`, the IC50 [4] was 57 nM.

With `CCOC(=O)CCCOc1cccc(/C=C/c2ccc3ccccc3n2)c1` the Effective dose (Cavia porcellus) was 5 mg/kg and the ED50 (Rattus norvegicus [2]) was 1.5 mg/kg.

With `O=C(O)CCSC(SCCC(=O)O)c1cccc(C2CC2c2ccc3ccc(Cl)cc3n2)c1` (stereo unspecified) the IC50 [4] was 32 nM.

Work on `O=C(O)CCSC(SCCC(=O)O)c1cccc(CCCc2ccc3ccc(Cl)cc3n2)c1` yielded an IC50 [4] of 250 nM.

Molecule `NC(=O)CCSC(SCCC(=O)O)c1cccc(/C=C/c2ccc3ccc(Cl)cc3n2)c1` (stereo unspecified) has an IC50 [4] of 0.3 nM and an Effective dose (Cavia porcellus) of 0.5 mg/kg.

`CN(C)C(=O)CCSC(SCCC(=O)O)c1cccc(SCc2ccc3ccc(Cl)cc3n2)c1` (stereo unspecified) gave an IC50 [4] of 89 nM.

With `O=C([O-])CCCOc1cccc(/C=C/c2ccc3cc(Cl)c(Cl)cc3n2)c1.[Na+]` the Effective dose (Cavia porcellus) was 1 mg/kg and the ED50 (Rattus norvegicus [2]) was 0.5 mg/kg.

For `COC(=O)COc1cccc(/C=C/c2ccc3cc(C)ccc3n2)c1`, the Effective dose (Cavia porcellus) was greater than 10 mg/kg and the IC50 [5] was 930 nM.

Work on `CN(C)C(=O)CCSC(SCCC(=O)O)c1cccc(/C=C/c2ccc3ccc(Cl)cc3n2)c1` (stereo unspecified) [MK-571] yielded an IC50 [4] of 0.8 nM, an Effective dose (Cavia porcellus) of 0.1 mg/kg and an ED50 (Rattus norvegicus [2]) of 0.07 mg/kg.

`O=C([O-])CCCOc1cccc(/C=C/c2ccc3c(Cl)cccc3n2)c1.[Na+]` was tested, and the Effective dose (Cavia porcellus) was greater than 5 mg/kg.

`O=C(O)CCSC(SCCC(=O)O)c1cccc(NC(=O)c2ccc3ccccc3n2)c1` was tested, and the IC50 [4] was 440 nM.

`C(=C\c1ccc2ccccc2n1)/c1ccncc1` gave an IC50 [4] of 3300 nM.

In the case of `CN(C)CCSC(SCCC(=O)O)c1cccc(/C=C/c2ccc3ccc(Cl)cc3n2)c1` (stereo unspecified), the IC50 [4] is reported as 60 nM.

Molecule `C(=C\c1ccc2ccccc2n1)/c1cccnc1` has an IC50 [4] of 6000 nM.

Molecule `CCCC/C=C/c1ccc2nc(/C=C/c3cccc(OCC(=O)OC)c3)ccc2c1` has an inhibition [3] of 12%.

Work on `C(=C\c1ccc2ccccc2n1)/c1ccccc1` yielded an IC50 [4] of 6000 nM.

`O=C(O)CCSC(SCCC(=O)N1CCOCC1)c1cccc(/C=C/c2ccc3ccc(Cl)cc3n2)c1` (stereo unspecified) was tested, and the IC50 [4] was 2.2 nM, the Inhibition (Rattus norvegicus [6]) was 43% and the Effective dose (Rattus norvegicus [2]) was 0.15 mg/kg.

`O=C([O-])CCCOc1cccc(/C=C/c2ccc3cc(Cl)ccc3n2)c1.[Na+]` was tested, and the Effective dose (Cavia porcellus) was 5 mg/kg and the inhibition in vivo at 1.5 mg/kg (Rattus norvegicus [7]) was 40%.

`COC(=O)COc1cccc(/C=C/c2ccc3ccccc3n2)c1` was tested, and the Effective dose (Cavia porcellus) was 10 mg/kg and the ED50 (Rattus norvegicus [2]) was 2 mg/kg.
